{"source": "paper PMC3313004", "about": "(Molecular Microbiology, 2012)", "key": {"[1]": {"test_system": "TcdBHV treated CHO-K1 cells", "assay": "Inactivation of TcdB in cell culture", "assay_type": "cell-based", "settings": "TcdBHV pre-incubated with 100 µM inhibitor; 24 hrs", "method_in_brief": "(§1)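 CHO-K1 cells were seeded at 1–2 × 10^4 cells/well in F12-K medium with 10% FBS. Toxin at 0.037, 0.37 or 3.7 pM was preincubated for 30 min in F12-K medium with 100 µM of the CPD inhibitor Ac-GSL-AOMK, then added to wells in triplicate. Cells were kept 24 h at 37°C, 6% CO₂, and viability was read by CCK-8.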"}, "[2]": {"test_system": "TcdBHV", "assay": "In vitro inhibition of IP6-induced processing with Ac-GSL-AOMK", "assay_type": "biochemical, Clostridium difficile BI17"}, "[3]": {"test_system": "TcdBHIST treated CHO-K1 cells", "assay": "Inactivation of TcdB in cell culture", "assay_type": "cell-based", "settings": "TcdBHIST pre-incubated with 100 µM inhibitor; 24 hrs", "method_in_brief": "as §1"}, "[4]": {"target": "T1, TcdBHIST (Clostridioides difficile, UniProt P18177)", "T1 sequence (P18177 whole entry)": "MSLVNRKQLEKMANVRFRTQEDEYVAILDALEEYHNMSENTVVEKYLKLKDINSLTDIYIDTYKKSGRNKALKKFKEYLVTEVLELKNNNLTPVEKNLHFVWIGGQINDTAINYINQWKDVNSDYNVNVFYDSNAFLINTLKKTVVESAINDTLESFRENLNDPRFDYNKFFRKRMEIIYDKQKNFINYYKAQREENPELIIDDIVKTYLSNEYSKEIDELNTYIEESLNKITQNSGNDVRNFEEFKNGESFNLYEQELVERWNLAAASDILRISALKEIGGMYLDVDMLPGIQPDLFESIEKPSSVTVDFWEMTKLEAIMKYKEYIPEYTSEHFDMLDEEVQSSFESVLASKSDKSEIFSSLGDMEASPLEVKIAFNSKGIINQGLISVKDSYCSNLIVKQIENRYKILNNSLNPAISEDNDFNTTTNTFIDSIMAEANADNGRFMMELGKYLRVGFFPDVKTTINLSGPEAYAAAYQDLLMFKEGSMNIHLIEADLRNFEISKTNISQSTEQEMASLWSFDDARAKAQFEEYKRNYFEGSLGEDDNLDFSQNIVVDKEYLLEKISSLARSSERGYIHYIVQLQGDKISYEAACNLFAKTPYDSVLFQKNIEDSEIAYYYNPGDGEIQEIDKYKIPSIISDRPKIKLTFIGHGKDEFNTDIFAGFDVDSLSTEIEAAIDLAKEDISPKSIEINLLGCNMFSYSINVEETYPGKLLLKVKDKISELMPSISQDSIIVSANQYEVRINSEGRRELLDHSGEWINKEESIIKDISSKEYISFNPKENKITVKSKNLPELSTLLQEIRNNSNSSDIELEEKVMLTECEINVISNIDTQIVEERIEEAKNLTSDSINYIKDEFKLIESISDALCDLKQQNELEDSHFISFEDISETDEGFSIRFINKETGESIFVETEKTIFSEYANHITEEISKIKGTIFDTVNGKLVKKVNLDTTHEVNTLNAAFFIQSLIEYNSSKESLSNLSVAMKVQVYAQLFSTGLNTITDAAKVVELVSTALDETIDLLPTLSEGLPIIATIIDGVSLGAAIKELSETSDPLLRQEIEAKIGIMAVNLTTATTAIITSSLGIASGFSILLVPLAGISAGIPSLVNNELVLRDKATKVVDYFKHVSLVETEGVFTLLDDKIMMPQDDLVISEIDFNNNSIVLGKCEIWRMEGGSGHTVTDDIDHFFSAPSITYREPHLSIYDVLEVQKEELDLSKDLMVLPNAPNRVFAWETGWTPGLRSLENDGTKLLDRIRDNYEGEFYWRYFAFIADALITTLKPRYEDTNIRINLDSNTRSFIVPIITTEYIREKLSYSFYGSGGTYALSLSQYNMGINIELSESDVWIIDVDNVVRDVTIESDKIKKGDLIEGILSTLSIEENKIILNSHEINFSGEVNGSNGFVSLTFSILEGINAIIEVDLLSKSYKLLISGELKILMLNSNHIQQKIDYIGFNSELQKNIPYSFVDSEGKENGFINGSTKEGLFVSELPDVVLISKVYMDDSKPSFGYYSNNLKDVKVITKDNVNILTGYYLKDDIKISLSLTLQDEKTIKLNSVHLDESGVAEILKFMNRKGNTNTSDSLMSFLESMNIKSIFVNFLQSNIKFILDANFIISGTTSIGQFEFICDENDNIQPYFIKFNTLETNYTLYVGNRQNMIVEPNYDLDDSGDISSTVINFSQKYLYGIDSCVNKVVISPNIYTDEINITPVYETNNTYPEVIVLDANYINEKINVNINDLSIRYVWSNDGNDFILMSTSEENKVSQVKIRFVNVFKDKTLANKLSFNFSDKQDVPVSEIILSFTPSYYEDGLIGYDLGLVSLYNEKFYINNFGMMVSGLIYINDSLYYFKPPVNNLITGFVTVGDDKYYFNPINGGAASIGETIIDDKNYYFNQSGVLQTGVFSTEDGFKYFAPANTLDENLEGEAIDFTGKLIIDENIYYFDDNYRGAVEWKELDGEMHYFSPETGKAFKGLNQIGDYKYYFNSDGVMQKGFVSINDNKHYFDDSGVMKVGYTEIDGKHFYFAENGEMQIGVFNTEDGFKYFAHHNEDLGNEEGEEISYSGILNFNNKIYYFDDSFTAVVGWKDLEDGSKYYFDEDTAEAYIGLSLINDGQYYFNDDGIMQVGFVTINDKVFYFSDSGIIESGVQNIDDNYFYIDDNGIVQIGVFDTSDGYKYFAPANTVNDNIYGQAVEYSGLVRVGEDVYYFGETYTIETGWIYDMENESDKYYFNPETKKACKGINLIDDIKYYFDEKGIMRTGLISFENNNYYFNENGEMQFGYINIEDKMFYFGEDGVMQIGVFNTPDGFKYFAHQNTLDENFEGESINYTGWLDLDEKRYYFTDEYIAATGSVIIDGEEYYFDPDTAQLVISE"}, "[5]": {"test_system": "TcdBHV", "assay": "In vitro TcdB autoprocessing assay", "assay_type": "biochemical, Clostridium difficile BI17"}, "[6]": {"test_system": "TcdBHV", "assay": "AWP19 probe labeling of TcdB", "assay_type": "biochemical, Clostridium difficile BI17", "settings": "1 h IP6, then AWP19 in 10-fold molar excess"}, "[7]": {"target": "T1, TcdBHIST", "assay": "AWP19 probe labeling of TcdB", "assay_type": "biochemical, Clostridium difficile 10463", "settings": "1 h IP6, then AWP19 in 10-fold molar excess"}, "[8]": {"target": "T1, TcdBHIST", "assay": "In vitro TcdB autoprocessing assay", "assay_type": "biochemical, Clostridium difficile 10463"}, "[9]": {"settings": "up to 100 µM inhibitor, 25 µM IP6, 3 independent experiments"}}}
{"compound": "Ac-GSL-AOMK", "values": [{"measurement": "protection of CHO cells from toxin", "setting": "[1]", "value": "not as functional"}, {"measurement": "concentration at which inhibition of IP6-induced processing was detectable", "setting": "[2]; 25 µM IP6", "value": "around 12.5 µM"}, {"measurement": "effect of inhibitor without IP6", "setting": "[2]; no IP6 (data not shown)", "value": "no effect"}, {"measurement": "maximum percent inhibition of processing", "setting": "[2]; [9]", "value": "around 60%"}, {"measurement": "protection of CHO cells from toxin", "setting": "[3]", "value": "provided protection"}, {"measurement": "concentration at which inhibition of IP6-induced processing was detectable", "setting": "[4]; 25 µM IP6", "value": "around 12.5 µM"}, {"measurement": "effect of inhibitor without IP6", "setting": "[4]; no IP6 (data not shown)", "value": "no effect"}, {"measurement": "percent of proteolysis blocked", "setting": "[4]; [9]", "value": "~100", "unit": "%"}]}
{"compound": "O=P(O)(O)OC1C(OP(=O)(O)O)C(OP(=O)(O)O)C(OP(=O)(O)O)C(OP(=O)(O)O)C1OP(=O)(O)O", "note": "(centres unmarked) [IP6, inositol hexakisphosphate]", "values": [{"measurement": "time to half-maximal level of proteolysis", "setting": "[5]; 100 µM IP6", "value": "≤ 2", "unit": "min"}, {"measurement": "percent cleavage (autoprocessing)", "setting": "[5]; 100 µM IP6, within the first hour", "value": "~80", "unit": "%"}, {"measurement": "IP6 concentration at which AWP19-labeled toxin could be detected", "setting": "[6]", "value": 5, "unit": "µM"}, {"measurement": "IP6 concentration at which AWP19-labeled toxin could be detected", "setting": "[7]", "value": 5, "unit": "µM"}, {"measurement": "time to half-maximal level of proteolysis", "setting": "[8]; 100 µM IP6", "value": "≤ 2", "unit": "min"}, {"measurement": "maximal processing", "setting": "[8]; 100 µM IP6, up to 60 min", "value": "under 60%"}]}
{"compound": "O[C@@H](CS)[C@@H](O)CS", "note": "(racemic) [DTT, Dithiothreitol]", "values": [{"measurement": "time to maximum activation", "setting": "[5]; 5 mM DTT in place of IP6", "value": "approximately 1 h"}, {"measurement": "time to activation of processing", "setting": "[5]; 5 mM DTT in place of IP6, 90 min time-course", "value": "≤ 15", "unit": "min"}, {"measurement": "activation of processing", "setting": "[8]; 5 mM DTT, 90 min time-course", "value": "just slightly above the level of detection"}]}
